Results published in publication PMC5338039 (Biochemistry, 2017).
“Also recorded” adds a separate entry of the source.

Tests used:
WT GPR55 [1] = biological target: T1, WT GPR55 (Homo sapiens, UniProt Q9Y2T6); experiment: SRE luciferase assay, WT GPR55; format: cell-based
GPR55 Y3.32F [2] = biological target: T2, GPR55 Y3.32F (Homo sapiens, UniProt Q9Y2T6, Y101F); experiment: SRE luciferase assay, Y3.32F mutant; format: cell-based
Method in brief: (§1)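 HA-tagged human GPR55 (WT or sequence-confirmed site-directed mutant, pcDNA3) co-transfected by lipofection with pGL4.33 luc2P/SRE reporter into HEK293 cells; 60,000 cells/well, switched to 1% FBS/DMEM after 5 h, overnight. Agonist test compounds (10 mM DMSO stocks) added for 5 h in serum-free DMEM, 37°C. Cells lysed 10 min at room temperature, luciferin injected, luminescence read immediately (RLU). EC50 from sigmoidal nonlinear regression.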

GPR55 Y3.32L [3] = biological target: T3, GPR55 Y3.32L (Homo sapiens, UniProt Q9Y2T6, Y101L); experiment: SRE luciferase assay, Y3.32L mutant; format: cell-based
Method in brief: as §1

GPR55 F6.55A [4] = biological target: T4, GPR55 F6.55A (Homo sapiens, UniProt Q9Y2T6, F246A); experiment: SRE luciferase assay, F6.55A mutant; format: cell-based
Method in brief: as §1

GPR55 F6.55L [5] = biological target: T5, GPR55 F6.55L (Homo sapiens, UniProt Q9Y2T6, F246L); experiment: SRE luciferase assay, F6.55L mutant; format: cell-based
Method in brief: as §1

GPR55 Q6.58M = GPR55 Q6.58M (Homo sapiens, UniProt Q9Y2T6, Q249M); experiment: SRE luciferase assay, Q6.58M mutant; format: cell-based
Method in brief: as §1

GPR55 C(10)A [6] = biological target: T6, GPR55 C(10)A (Homo sapiens, UniProt Q9Y2T6, C10A); experiment: SRE luciferase assay, C; format: cell-based
Method in brief: as §1

GPR55 H(170)F = GPR55 H(170)F (Homo sapiens, UniProt Q9Y2T6, H170F); experiment: SRE luciferase assay, H; format: cell-based
Method in brief: as §1

GPR55 C(260)A [7] = biological target: T7, GPR55 C(260)A (Homo sapiens, UniProt Q9Y2T6, C260A); experiment: SRE luciferase assay, C; format: cell-based
Method in brief: as §1

GPR55 Q7.36A = GPR55 Q7.36A (Homo sapiens, UniProt Q9Y2T6, Q271A); experiment: SRE luciferase assay, Q7.36A mutant; format: cell-based
Method in brief: as §1

GPR55 Q7.36N = GPR55 Q7.36N (Homo sapiens, UniProt Q9Y2T6, Q271N); experiment: SRE luciferase assay, Q7.36N mutant; format: cell-based
Method in brief: as §1

GPR55 M3.36A [8] = biological target: T8, GPR55 M3.36A (Homo sapiens, UniProt Q9Y2T6, M105A); experiment: SRE luciferase assay, M3.36A mutant; format: cell-based
Method in brief: as §1

GPR55 F6.48A [9] = biological target: T9, GPR55 F6.48A (Homo sapiens, UniProt Q9Y2T6, F239A); experiment: SRE luciferase assay, F6.48A mutant; format: cell-based
Method in brief: as §1

GPR55 K2.60A [10] = biological target: T10, GPR55 K2.60A (Homo sapiens, UniProt Q9Y2T6, K80A); experiment: SRE luciferase assay, K2.60A mutant; format: cell-based
Method in brief: as §1

GPR55 E3.29A [11] = biological target: T11, GPR55 E3.29A (Homo sapiens, UniProt Q9Y2T6, E98A); experiment: SRE luciferase assay, E3.29A mutant; format: cell-based
Method in brief: as §1

GPR55 E3.29L [12] = biological target: T12, GPR55 E3.29L (Homo sapiens, UniProt Q9Y2T6, E98L); experiment: SRE luciferase assay, E3.29L mutant; format: cell-based
Method in brief: as §1

WT GPR55 [13] = biological target: T1, WT GPR55; experiment: SRF luciferase assay, WT GPR55; format: cell-based
GPR55 Y3.32F [14] = biological target: T2, GPR55 Y3.32F; experiment: SRF luciferase assay, Y3.32F mutant; format: cell-based
GPR55 Y3.32L [15] = biological target: T3, GPR55 Y3.32L; experiment: SRF luciferase assay, Y3.32L mutant; format: cell-based
GPR55 F6.55A [16] = biological target: T4, GPR55 F6.55A; experiment: SRF luciferase assay, F6.55A mutant; format: cell-based
GPR55 F6.55L [17] = biological target: T5, GPR55 F6.55L; experiment: SRF luciferase assay, F6.55L mutant; format: cell-based
GPR55 C(10)A [18] = biological target: T6, GPR55 C(10)A; experiment: SRF luciferase assay, C; format: cell-based
GPR55 C(260)A [19] = biological target: T7, GPR55 C(260)A; experiment: SRF luciferase assay, C; format: cell-based
GPR55 M3.36A [20] = biological target: T8, GPR55 M3.36A; experiment: SRF luciferase assay, M3.36A mutant; format: cell-based
GPR55 F6.48A [21] = biological target: T9, GPR55 F6.48A; experiment: SRF luciferase assay, F6.48A mutant; format: cell-based
GPR55 K2.60A [22] = biological target: T10, GPR55 K2.60A; experiment: SRF luciferase assay, K2.60A mutant; format: cell-based
GPR55 E3.29A [23] = biological target: T11, GPR55 E3.29A; experiment: SRF luciferase assay, E3.29A mutant; format: cell-based
GPR55 E3.29L [24] = biological target: T12, GPR55 E3.29L; experiment: SRF luciferase assay, E3.29L mutant; format: cell-based
GPR55 = conditions: agonist screen of the NIH library; cited from earlier work

T12 sequence (Q9Y2T6 whole entry E98L): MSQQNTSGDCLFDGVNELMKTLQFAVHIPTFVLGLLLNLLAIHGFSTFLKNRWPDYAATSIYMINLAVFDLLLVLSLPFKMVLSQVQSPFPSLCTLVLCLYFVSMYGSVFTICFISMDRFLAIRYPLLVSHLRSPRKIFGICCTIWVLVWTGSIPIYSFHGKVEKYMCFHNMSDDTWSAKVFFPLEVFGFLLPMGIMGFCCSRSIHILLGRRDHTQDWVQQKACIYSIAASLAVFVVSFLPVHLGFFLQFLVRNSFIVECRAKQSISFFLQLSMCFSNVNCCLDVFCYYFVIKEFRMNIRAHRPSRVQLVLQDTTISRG
T10 sequence (Q9Y2T6 whole entry K80A): as the sequence (Q9Y2T6 whole entry E98L) above, with K80A, L98E counted along it
T6 sequence (Q9Y2T6 whole entry C10A): as the sequence (Q9Y2T6 whole entry E98L) above, with C10A, L98E counted along it
Chain of GPR55 Q7.36N (Q9Y2T6 whole entry Q271N): as the sequence (Q9Y2T6 whole entry E98L) above, with L98E, Q271N counted along it
Chain of GPR55 Q6.58M (Q9Y2T6 whole entry Q249M): as the sequence (Q9Y2T6 whole entry E98L) above, with L98E, Q249M counted along it
T7 sequence (Q9Y2T6 whole entry C260A): as the sequence (Q9Y2T6 whole entry E98L) above, with L98E, C260A counted along it
T3 sequence (Q9Y2T6 whole entry Y101L): as the sequence (Q9Y2T6 whole entry E98L) above, with L98E, Y101L counted along it
T9 sequence (Q9Y2T6 whole entry F239A): as the sequence (Q9Y2T6 whole entry E98L) above, with L98E, F239A counted along it
T4 sequence (Q9Y2T6 whole entry F246A): as the sequence (Q9Y2T6 whole entry E98L) above, with L98E, F246A counted along it
T11 sequence (Q9Y2T6 whole entry E98A): as the sequence (Q9Y2T6 whole entry E98L) above, with L98A counted along it
T2 sequence (Q9Y2T6 whole entry Y101F): as the sequence (Q9Y2T6 whole entry E98L) above, with L98E, Y101F counted along it
T5 sequence (Q9Y2T6 whole entry F246L): as the sequence (Q9Y2T6 whole entry E98L) above, with L98E, F246L counted along it
Chain of GPR55 Q7.36A (Q9Y2T6 whole entry Q271A): as the sequence (Q9Y2T6 whole entry E98L) above, with L98E, Q271A counted along it
T8 sequence (Q9Y2T6 whole entry M105A): as the sequence (Q9Y2T6 whole entry E98L) above, with L98E, M105A counted along it
Chain of GPR55 H(170)F (Q9Y2T6 whole entry H170F): as the sequence (Q9Y2T6 whole entry E98L) above, with L98E, H170F counted along it
T1 sequence (Q9Y2T6 whole entry): as the sequence (Q9Y2T6 whole entry E98L) above, with L98E counted along it

- EC50 (WT GPR55 [1]): 0.056 µM
- EC50 (GPR55 Y3.32F [2]): 1.66 µM
- SRE response compared with WT (in words) (GPR55 Y3.32F [2]; Y3.32F): right shifted SRE response curves
- Fold/WT, SRE EC50 (GPR55 Y3.32F [2]; Y3.32F vs WT): 30 fold
- EC50 (GPR55 Y3.32L [3]): 9.51 µM
- SRE response compared with WT (in words) (GPR55 Y3.32L [3]; Y3.32L): right shifted SRE response curves
- Fold/WT, SRE EC50 (GPR55 Y3.32L [3]; Y3.32L vs WT): 170 fold
- EC50 (GPR55 F6.55A [4]): 0.84 µM
- SRE response compared with WT (in words) (GPR55 F6.55A [4]; F6.55A): right shifted curves
- Fold/WT, SRE EC50 (GPR55 F6.55A [4]; F6.55A vs WT): 15 fold
- EC50 (GPR55 F6.55L [5]): 5.13 µM
- SRE response compared with WT (in words) (GPR55 F6.55L [5]; F6.55L): right shifted curves
- Fold/WT, SRE EC50 (GPR55 F6.55L [5]; F6.55L vs WT): 92 fold
- EC50 (GPR55 Q6.58M): 0.072 µM
- Fold/WT, SRE EC50 (GPR55 Q6.58M; Q6.58M vs WT): 1 fold
- EC50 (GPR55 C(10)A [6]): 0.635 µM
- Fold/WT, SRE EC50 (GPR55 C(10)A [6]; C(10)A vs WT): 11 fold
- EC50 (GPR55 H(170)F): 0.341 µM
- SRE response compared with WT (in words) (GPR55 H(170)F; H(170)F): slight difference from that of WT
- Fold/WT, SRE EC50 (GPR55 H(170)F; H(170)F vs WT): 6 fold
- EC50 (GPR55 C(260)A [7]): 0.657 µM
- Fold/WT, SRE EC50 (GPR55 C(260)A [7]; C(260)A vs WT): 12 fold
- EC50 (GPR55 Q7.36A): 0.23 µM
- SRE response compared with WT (in words) (GPR55 Q7.36A; Q7.36A): retains WT signalling
- Fold/WT, SRE EC50 (GPR55 Q7.36A; Q7.36A vs WT): 4 fold
- EC50 (GPR55 Q7.36N): 0.154 µM
- SRE response compared with WT (in words) (GPR55 Q7.36N; Q7.36N): retains WT signalling
- Fold/WT, SRE EC50 (GPR55 Q7.36N; Q7.36N vs WT): 3 fold
- EC50 (GPR55 M3.36A [8]): 0.9 µM
- Fold/WT, SRE EC50 (GPR55 M3.36A [8]; M3.36A vs WT): 16 fold
- EC50 (GPR55 F6.48A [9]): 0.514 µM
- Fold/WT, SRE EC50 (GPR55 F6.48A [9]; F6.48A vs WT): 9 fold
- EC50, SRE response (GPR55 K2.60A [10]; transfected HEK293, n ≥ 3): NO response
- EC50 (GPR55 E3.29A [11]): > 30 µM
- EC50 (GPR55 E3.29L [12]): > 30 µM
- EC50 (WT GPR55 [13]): 0.033 µM
- EC50 (GPR55 Y3.32F [14]): 0.851 µM
- SRF response compared with WT (in words) (GPR55 Y3.32F [14]; Y3.32F): right shifted curves
- Fold/WT, SRF EC50 (GPR55 Y3.32F [14]; Y3.32F vs WT): 26 fold
- EC50 (GPR55 Y3.32L [15]): 864 µM
- SRF response compared with WT (in words) (GPR55 Y3.32L [15]; Y3.32L): right shifted curves
- Fold/WT, SRF EC50 (GPR55 Y3.32L [15]; Y3.32L vs WT): 26182 fold
- EC50 (GPR55 F6.55A [16]): 0.55 µM
- SRF response compared with WT (in words) (GPR55 F6.55A [16]; F6.55A): higher EC50 values than WT
- Fold/WT, SRF EC50 (GPR55 F6.55A [16]; F6.55A vs WT): 17 fold
- EC50 (GPR55 F6.55L [17]): 10.5 µM
- SRF response compared with WT (in words) (GPR55 F6.55L [17]; F6.55L): higher EC50 values than WT
- Fold/WT, SRF EC50 (GPR55 F6.55L [17]; F6.55L vs WT): 318 fold
- EC50 (GPR55 C(10)A [18]): 0.554 µM
- SRF response compared with WT (in words) (GPR55 C(10)A [18]; C(10)A): less response than WT
- Fold/WT, SRF EC50 (GPR55 C(10)A [18]; C(10)A vs WT): 17 fold
- EC50 (GPR55 C(260)A [19]): 0.363 µM
- SRF response compared with WT (in words) (GPR55 C(260)A [19]; C(260)A): less response than WT
- Fold/WT, SRF EC50 (GPR55 C(260)A [19]; C(260)A vs WT): 11 fold
- EC50 (GPR55 M3.36A [20]): 2.04 µM
- SRF response compared with WT (in words) (GPR55 M3.36A [20]; M3.36A): reduced responses
- Fold/WT, SRF EC50 (GPR55 M3.36A [20]; M3.36A vs WT): 62 fold
- EC50 (GPR55 F6.48A [21]): 0.335 µM
- SRF response compared with WT (in words) (GPR55 F6.48A [21]; F6.48A): reduced responses
- Fold/WT, SRF EC50 (GPR55 F6.48A [21]; F6.48A vs WT): 10 fold
- EC50, SRF response (GPR55 K2.60A [22]; transfected HEK293, n ≥ 3): NO response
- EC50 (GPR55 E3.29A [23]): > 30 µM
- SRF response compared with WT (in words) (GPR55 E3.29A [23]; E3.29A): reduced responses
- EC50 (GPR55 E3.29L [24]): > 30 µM
- SRF response compared with WT (in words) (GPR55 E3.29L [24]; E3.29L): reduced responses
SMILES: Cc1cccc(N2CCN(C(=O)c3cc(S(=O)(=O)N(C)C)ccc3N3CCCC3)CC2)c1C [ML184, 3-[4-(2,3-dimethylphenyl)piperazine-1-carbonyl]-N,N-dimethyl-4-pyrrolidin-1-ylbenzenesulfonamide]
- SRE response compared with WT (in words) (GPR55 Q6.58M; Q6.58M): retained WT signalling; also recorded: almost identical to that of WT
- SRE response compared with WT (in words) (GPR55 M3.36A [8]; M3.36A): SRE induction comparable to wild-type; also recorded: increased EC50 values
- SRE response compared with WT (in words) (GPR55 F6.48A [9]; F6.48A): SRE induction comparable to wild-type; also recorded: increased EC50 values
- SRE response compared with WT (in words) (GPR55 K2.60A [10]): complete loss of signalling; also recorded: did not show any response
- SRE response compared with WT (in words) (GPR55 E3.29A [11]; E3.29A): profound reduction of receptor signalling; also recorded: very little responses
- SRE response compared with WT (in words) (GPR55 E3.29L [12]; E3.29L): profound reduction of receptor signalling; also recorded: very little responses
- SRF response compared with WT (in words) (GPR55 K2.60A [22]): not able to induce any response; also recorded: complete loss of signalling
- EC50 (GPR55): 0.263 µM
